In ChEMBL document CHEMBL2010694, “Indolyl and dihydroindolyl N-glycinamides as potent and in vivo active NPY5 antagonists” (Bioorg Med Chem Lett, 2012):
Values after ≈ are worked out from the molar mass of the structure shown.

What was measured:
[1] = Clearance in Sprague-Dawley rat plasma at 2 mg/kg, po and 1 mg/kg, iv after 24 hrs wash out period by HPLC analysis; format: ADME, organism-based
Method in brief: (§1)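 Male Sprague-Dawley rats (200–250 g), jugular and carotid artery cannulated; compound dissolved in 20% beta cyclodextrin, pH adjusted with methane sulfonic acid. Serial blood sampled at 12 time points over 24 h post dose by automated sampler; plasma from centrifugation analysed by HPLC; PK parameters by non-compartmental analysis of plasma concentration–time profile.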

[2] = system: Liver microsomes; experiment: Intrinsic clearance in rat liver microsomes at 1 uM by LC/MS analysis; format: ADME, Microsome
Method in brief: (§2)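 Compound incubated with human or rat liver microsomes; reaction quenched with acetonitrile, centrifuged, and remaining drug in supernatant measured by LC/MS to estimate T1/2, from which intrinsic clearance was derived.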

[3] = Solubility of the compound at pH 7.4; format: physicochemical; settings: buffer
[4] = Drug uptake in cPP-induced feeding Sprague-Dawley rat model brain at 10 mg/kg, po after 1 hr; format: ADME, organism-based; set-up: dose 10 mg/kg, route oral; settings: read-out: Drug uptake
Method in brief: (§3)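 Satellite animals from the cPP feeding study dosed orally at 0.1, 1 or 10 mg/kg; plasma (ng/mL) and brain (ng/g) levels measured 1 h after dosing.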

[5] = Half life in Sprague-Dawley rat plasma at 2 mg/kg, po and 1 mg/kg, iv after 24 hrs wash out period by HPLC analysis; format: ADME, organism-based; method in brief: as §1
[6] = Plasma concentration in cPP-induced feeding Sprague-Dawley rat model at 0.1 mg/kg, po after 1 hr; format: ADME, organism-based; set-up: dose 0.1 mg/kg, route oral; method in brief: as §3
[7] = Tmax in Sprague-Dawley rat plasma at 2 mg/kg, po and 1 mg/kg, iv after 24 hrs wash out period by HPLC analysis; format: ADME, organism-based; method in brief: as §1
[8] = biological target: T1, Cytochrome P450 1A2 (Homo sapiens, UniProt P05177); experiment: Inhibition of CYP1A2; format: ADME
T1 sequence (P05177 whole entry): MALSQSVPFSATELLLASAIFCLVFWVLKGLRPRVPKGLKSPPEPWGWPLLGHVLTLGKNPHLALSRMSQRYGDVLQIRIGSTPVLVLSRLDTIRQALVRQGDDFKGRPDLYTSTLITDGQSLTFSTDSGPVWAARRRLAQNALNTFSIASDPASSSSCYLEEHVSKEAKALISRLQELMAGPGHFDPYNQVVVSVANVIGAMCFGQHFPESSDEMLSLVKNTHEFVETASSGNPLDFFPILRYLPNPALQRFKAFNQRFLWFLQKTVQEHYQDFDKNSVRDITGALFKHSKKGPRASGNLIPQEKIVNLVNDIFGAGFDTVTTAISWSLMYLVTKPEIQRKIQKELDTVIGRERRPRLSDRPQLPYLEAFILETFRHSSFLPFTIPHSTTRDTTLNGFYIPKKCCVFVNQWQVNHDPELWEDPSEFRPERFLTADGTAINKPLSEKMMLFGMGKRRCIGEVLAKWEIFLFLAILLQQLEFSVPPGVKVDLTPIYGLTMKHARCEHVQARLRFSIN

[9] = system: Rattus norvegicus; experiment: Antiobesity activity in po dosed cPP-induced feeding Sprague-Dawley rat model assessed as reduction in food intake measured 1 hr post cpp challenge; format: functional
Method in brief: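 Rats pretreated orally at 0.1, 1 or 10 mg/kg (vehicle 20% cyclodextrin) 1 h before intracerebroventricular infusion of Y5-selective peptide agonist cPP, 0.6 nmol in normal saline; food intake recorded, n = 7–14 per group.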

[10] = Protein binding in human; format: ADME, organism-based; settings: plasma, read-out: PB (converted)
[11] = Plasma concentration in cPP-induced feeding Sprague-Dawley rat model at 10 mg/kg, po after 1 hr; format: ADME, organism-based; set-up: dose 10 mg/kg, route oral; method in brief: as §3
[12] = system: Plasma; experiment: Plasma concentration in Sprague-Dawley rat at 10 mg/kg, po by LC-MS/MS analysis; format: ADME, organism-based; set-up: dose 10 mg/kg, route oral; settings: in vivo
Method in brief: (§4)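 Male Sprague-Dawley rats (300–350 g), femoral artery cannulated; single 10 mg/kg oral dose in an appropriate vehicle, N = 3. Blood taken predose, 1, 2 and 4 h; brains then collected and stored at -80 °C. Equal portions of plasma or homogenized brain from the three rats pooled per time point, protein precipitated, quantified by LC/MS/MS.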

[13] = Clearance in Sprague-Dawley rat blood at 2 mg/kg, po and 1 mg/kg, iv after 24 hrs wash out period by HPLC analysis; format: ADME, organism-based; settings: whole blood; method in brief: as §1
[14] = Lipophilicity, log D of the compound at pH 7.4; format: physicochemical; settings: buffer
[15] = system: Liver microsomes; experiment: Intrinsic clearance in human liver microsomes at 1 uM by LC/MS analysis; format: ADME, Microsome; method in brief: as §2
[16] = Absolute oral bioavailability in Sprague-Dawley rat at 2 mg/kg after 24 hrs wash out period by HPLC analysis; format: ADME, organism-based; settings: in vivo; method in brief: as §1
[17] = biological target: T2, Neuropeptide Y receptor type 5 (Homo sapiens, UniProt Q15761); experiment: Displacement of [125I]peptide YY from human NPY5 receptor
T2 sequence (Q15761 whole entry): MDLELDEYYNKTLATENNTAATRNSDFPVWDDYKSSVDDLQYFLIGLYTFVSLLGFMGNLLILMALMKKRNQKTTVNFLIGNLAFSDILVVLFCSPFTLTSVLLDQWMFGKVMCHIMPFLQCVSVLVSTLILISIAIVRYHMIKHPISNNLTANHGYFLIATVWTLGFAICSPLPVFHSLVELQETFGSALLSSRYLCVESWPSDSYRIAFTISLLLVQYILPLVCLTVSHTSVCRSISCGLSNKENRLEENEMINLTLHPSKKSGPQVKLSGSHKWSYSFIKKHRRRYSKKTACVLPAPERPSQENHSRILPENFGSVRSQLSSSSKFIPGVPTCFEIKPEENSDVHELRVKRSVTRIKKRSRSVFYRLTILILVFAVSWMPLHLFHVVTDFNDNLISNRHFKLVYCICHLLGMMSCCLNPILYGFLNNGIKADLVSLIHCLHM

[18] = system: Brain; experiment: Drug uptake in Sprague-Dawley rat brain assessed as 2-(5-chloro-1H-indol-1-yl)-N-(4-((propan-2-ylsulfonamido)methyl)cyclohexyl)acetamide level at 10 mg/kg, po after 1 hr by LC-MS/MS analysis; format: ADME, organism-based; set-up: dose 10 mg/kg, route oral; settings: in vivo, read-out: Drug uptake; method in brief: as §4
[19] = Cmax in Sprague-Dawley rat plasma at 2 mg/kg, po and 1 mg/kg, iv after 24 hrs wash out period by HPLC analysis; format: ADME, organism-based; method in brief: as §1
[20] = system: Brain; experiment: Drug uptake in Sprague-Dawley rat brain at 10 mg/kg, po by LC-MS/MS analysis; format: ADME, organism-based; set-up: dose 10 mg/kg, route oral; settings: in vivo, read-out: Drug uptake; method in brief: as §4
[21] = Plasma concentration in cPP-induced feeding Sprague-Dawley rat model at 1 mg/kg, po after 1 hr; format: ADME, organism-based; set-up: dose 1 mg/kg, route oral; method in brief: as §3
[22] = biological target: Cytochrome P450 2D6 (Homo sapiens, UniProt P10635); experiment: Inhibition of CYP2D6; format: ADME
[23] = Drug uptake in cPP-induced feeding Sprague-Dawley rat model brain at 0.1 mg/kg, po after 1 hr; format: ADME, organism-based; set-up: dose 0.1 mg/kg, route oral; settings: read-out: Drug uptake; method in brief: as §3
[24] = biological target: Cytochrome P450 2C19 (Homo sapiens, UniProt P33261); experiment: Inhibition of CYP2C19; format: ADME
[25] = Drug uptake in cPP-induced feeding Sprague-Dawley rat model brain at 1 mg/kg, po after 1 hr; format: ADME, organism-based; set-up: dose 1 mg/kg, route oral; settings: read-out: Drug uptake; method in brief: as §3
[26] = biological target: Cytochrome P450 3A4 (Homo sapiens, UniProt P08684); experiment: Inhibition of CYP3A4; format: ADME
[27] = system: Plasma; experiment: Plasma concentration in Sprague-Dawley rat assessed as 2-(5-chloro-1H-indol-1-yl)-N-(4-((propan-2 ylsulfonamido)methyl)cyclohexyl)acetamide level at 10 mg/kg, po after 1 hr by LC-MS/MS analysis; format: ADME, organism-based; set-up: dose 10 mg/kg, route oral; settings: in vivo; method in brief: as §4
[28] = Volume of distribution at steady state in Sprague-Dawley rat plasma at 2 mg/kg, po and 1 mg/kg, iv after 24 hrs wash out period by HPLC analysis; format: ADME, organism-based; settings: read-out: Vdss; method in brief: as §1
[29] = biological target: T3, Cytochrome P450 2C8 (Homo sapiens, UniProt P10632); experiment: Inhibition of CYP2C8; format: ADME
T3 sequence (P10632 whole entry): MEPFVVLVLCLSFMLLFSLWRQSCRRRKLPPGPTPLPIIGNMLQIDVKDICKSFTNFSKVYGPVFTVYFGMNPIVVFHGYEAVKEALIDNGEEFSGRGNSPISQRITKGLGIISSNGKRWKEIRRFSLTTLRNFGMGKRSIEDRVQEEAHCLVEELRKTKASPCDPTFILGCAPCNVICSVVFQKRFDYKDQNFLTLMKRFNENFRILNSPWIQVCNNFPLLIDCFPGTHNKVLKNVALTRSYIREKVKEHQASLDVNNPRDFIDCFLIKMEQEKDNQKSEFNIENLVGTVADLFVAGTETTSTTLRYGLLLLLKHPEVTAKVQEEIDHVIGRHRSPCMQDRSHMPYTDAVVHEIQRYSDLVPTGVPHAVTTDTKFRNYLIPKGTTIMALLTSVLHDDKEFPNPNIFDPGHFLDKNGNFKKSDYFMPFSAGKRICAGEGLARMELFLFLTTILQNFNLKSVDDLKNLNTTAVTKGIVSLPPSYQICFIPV

Cytochrome P450 2D6, sequence (P10635 whole entry): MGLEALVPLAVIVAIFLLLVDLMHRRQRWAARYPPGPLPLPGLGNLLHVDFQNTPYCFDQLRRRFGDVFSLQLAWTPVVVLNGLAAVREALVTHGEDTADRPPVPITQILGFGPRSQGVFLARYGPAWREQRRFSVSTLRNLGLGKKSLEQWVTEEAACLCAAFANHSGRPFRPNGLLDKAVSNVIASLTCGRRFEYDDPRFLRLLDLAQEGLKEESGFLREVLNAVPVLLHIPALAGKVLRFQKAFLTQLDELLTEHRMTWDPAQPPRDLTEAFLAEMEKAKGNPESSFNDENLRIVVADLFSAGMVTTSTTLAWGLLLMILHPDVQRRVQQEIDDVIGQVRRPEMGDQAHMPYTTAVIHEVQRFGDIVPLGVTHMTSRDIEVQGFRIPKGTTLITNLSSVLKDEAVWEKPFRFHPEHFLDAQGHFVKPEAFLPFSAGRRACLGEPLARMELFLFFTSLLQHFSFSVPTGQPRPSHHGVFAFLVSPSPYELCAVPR
Cytochrome P450 3A4, sequence (P08684 whole entry): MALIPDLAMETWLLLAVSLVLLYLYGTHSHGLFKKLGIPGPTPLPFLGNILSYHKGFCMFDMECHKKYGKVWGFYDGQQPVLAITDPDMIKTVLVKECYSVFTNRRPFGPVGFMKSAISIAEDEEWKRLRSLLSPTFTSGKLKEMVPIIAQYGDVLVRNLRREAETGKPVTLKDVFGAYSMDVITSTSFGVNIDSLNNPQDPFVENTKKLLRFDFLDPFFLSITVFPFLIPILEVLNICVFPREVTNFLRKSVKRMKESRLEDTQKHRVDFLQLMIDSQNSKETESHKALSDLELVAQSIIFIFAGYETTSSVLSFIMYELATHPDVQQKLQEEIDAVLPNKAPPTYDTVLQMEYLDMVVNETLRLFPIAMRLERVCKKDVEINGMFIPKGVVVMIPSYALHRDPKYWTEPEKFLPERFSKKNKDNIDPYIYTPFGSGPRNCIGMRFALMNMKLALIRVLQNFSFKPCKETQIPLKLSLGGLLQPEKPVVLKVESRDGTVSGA
Cytochrome P450 2C19, sequence (P33261 whole entry): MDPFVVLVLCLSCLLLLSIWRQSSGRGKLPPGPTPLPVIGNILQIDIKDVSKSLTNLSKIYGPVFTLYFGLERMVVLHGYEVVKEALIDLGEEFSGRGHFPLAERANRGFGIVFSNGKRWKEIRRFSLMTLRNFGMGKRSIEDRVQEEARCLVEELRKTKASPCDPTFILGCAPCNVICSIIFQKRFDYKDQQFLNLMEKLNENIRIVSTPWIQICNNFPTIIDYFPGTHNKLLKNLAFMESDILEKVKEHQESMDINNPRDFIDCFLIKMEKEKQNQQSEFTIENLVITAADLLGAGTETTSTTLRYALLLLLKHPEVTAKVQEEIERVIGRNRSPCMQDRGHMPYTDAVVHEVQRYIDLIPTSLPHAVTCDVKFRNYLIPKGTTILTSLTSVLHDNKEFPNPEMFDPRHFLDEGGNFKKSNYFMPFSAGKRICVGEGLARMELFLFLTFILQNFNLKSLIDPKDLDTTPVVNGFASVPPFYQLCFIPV

clearance [1]: 10 mL/min/kg
CLH [2]: 11 mL/min
solubility [3]: 160 µM (≈ 68.2 µg/mL)
concentration at 1 h [4]: 132 ng/g
half-life [5]: 7.2 h
concentration at 1 h [6]: 84 ng/mL
Tmax [7]: 2 h
inhibition (INH) [8]: Not Active
fraction unbound [10]: 0.004
concentration at 1 h [11]: 1260 ng/mL
concentration [12]: 751 nM
clearance [13]: 15 mL/min/kg
logD [14]: 1.2
CLH [15]: 1.9 L/min
bioavailability [16]: 79%
Ki [17]: 0.3 nM
concentration [18]: 641 nM
Cmax [19]: 480 ng/mL
concentration [20]: 54 nM
concentration at 1 h [21]: 613 ng/mL
inhibition (INH) [22]: Not Active
concentration at 1 h [23]: 6 ng/g
inhibition (INH) [24]: Not Active
concentration at 1 h [25]: 38 ng/g
inhibition (INH) [26]: Not Active
concentration [27]: 8010 nM
Vd [28]: 2.8 L/kg
inhibition (INH) [29]: Not Active
SMILES: CC(C)S(=O)(=O)NC[C@H]1CC[C@H](NC(=O)Cn2ccc3cc(Cl)ccc32)CC1
Activity [9]: Dose-dependent effect
minimal effective dose ([9]; read-out: MED): 0.1 mg/kg
